Measured values from ChEMBL document CHEMBL1149898, “A biaryl xanthone derivative having axial chirality from Penicillium vinaceum” (J Nat Prod, 2008).
Converted amounts (≈) assume the structure as drawn. The source made the active and inactive calls. No cut-off for these calls is given here.

Tests used:
Bacillus subtilis = experiment: Antibacterial activity against Bacillus subtilis by disk diffusion test; format: functional, organism-based
How it was run: (§1)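 Bacterial suspensions were grown 2–5 h to a suitable OD, diluted with water and swabbed evenly over agar. After the inoculum dried, disks carrying 10, 50, 100 and 200 µg of compound were applied. Plates were incubated overnight, and zone diameters around the disks were measured.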

Staphylococcus aureus = experiment: Antibacterial activity against Staphylococcus aureus by disk diffusion test; format: functional, organism-based; how it was run: as §1
Escherichia coli = experiment: Antibacterial activity against Escherichia coli by disk diffusion test; format: functional, organism-based; how it was run: as §1
Saccharomyces cerevisiae = experiment: Antifungal activity against Saccharomyces cerevisiae after 18 to 24 hrs by disk diffusion test; format: functional, organism-based
How it was run: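 Diluted yeast inoculum was spread on 90 mm agar plates supplemented with 2% glucose and dried for 5–15 min. Disks loaded with 10, 50, 100 and 200 µg of compound were placed on top. Plates were incubated 18–24 h at 28 °C, then inhibition zone diameters were measured.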

Paracentrotus lividus = experiment: Inhibition of sea urchin egg fertilization by sea urchin sperm assessed as inhibition of divided eggs by light microscopy; format: functional, organism-based
How it was run: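 Eggs were rinsed, filtered and diluted in artificial seawater to 2000 eggs/mL. "Dry" sperm was diluted 1:50 in ASW, and 10 µL was added per 1 mL eggs at 20 °C. Compounds were in DMSO at 50 µg/mL, with DMSO-only controls. Eggs were cultured at room temperature with gentle agitation, and percent divided eggs was scored by light microscopy 30 min post-fertilization.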

[1] = tested on: Agrobacterium tumefaciens; experiment: Antitumor activity against Agrobacterium tumefaciens-induced 10 ppm crown gall tumor in potato tubers at […] after 21 days by crown gall tumor potato disk test; format: functional
How it was run: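 Potato tubers were surface-sterilized in 1% NaOCl for 20 min and cut into 5 mm disks, 10 per 2% agar plate. A 48 h Agrobacterium tumefaciens culture, mixed with compound in DMSO at 10 or 100 µg/mL, was applied to each disk. Plates were kept at 28 °C for 21 days. Tumors per disk were counted; % inhibition = 100 − (mean tumors sample/mean control)×100.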

Structure (SMILES)	Activity (Bacillus subtilis)	Activity (Staphylococcus aureus)	Activity (Escherichia coli)	Activity (Saccharomyces cerevisiae)	IC50 (Paracentrotus lividus) [µg/mL]	inhibition (INH) [1] [%]
CC(=O)c1cc2c(=O)c3c(C(=O)O)c(O)c(O)cc3oc2c(C(C)=O)c1-c1coc2cc(O)c(O)c(C(=O)O)c2c1=O [VINAXANTHONE]	inactive	inactive	inactive	inactive	0.12 (≈ 0.208 µM)	67
COc1oc2cc(O)c(O)c(C(=O)O)c2c(=O)c1-c1c(C(C)=O)cc2c(=O)c3c(C(=O)O)c(O)c(O)cc3oc2c1C(C)=O	inactive	inactive	inactive	inactive	0.05 (≈ 0.0824 µM)	72
CC(=O)c1cc2c(=O)c3c(C(=O)O)c(O)c(O)cc3oc2c(C(C)=O)c1C1COc2cc(O)c(O)c(C(=O)O)c2C1=O (stereo not drawn)	inactive	inactive	inactive	inactive	0.71 (≈ 1.23 µM)	12
